Measurements gathered from unrelated publications.
Each line is one published result; the experiments were not run side by side.
gag-pol integrase: Gag-Pol polyprotein, integrase (gag-pol, Human immunodeficiency virus 1, UniProt P12497)
CSF1R: Macrophage colony-stimulating factor 1 receptor (CSF1R, Homo sapiens, UniProt P07333)
P2RX7: P2X purinoceptor 7 (P2RX7, Homo sapiens, UniProt Q99572)
IDE: Insulin-degrading enzyme (IDE, Homo sapiens, UniProt P14735)
MET: Hepatocyte growth factor receptor (MET, Homo sapiens, UniProt P08581)
JAK3: Tyrosine-protein kinase JAK3 (JAK3, Homo sapiens, UniProt P52333)
TGFBR1: TGF-beta receptor type-1 (TGFBR1, Homo sapiens, UniProt P36897)
crk3: crk3 (Leishmania mexicana, UniProt O15851)
Ptgs2: Prostaglandin G/H synthase 2 (Ptgs2, Mus musculus, UniProt Q05769)

`C[C@H]1C[C@@H](N2C(=N)N[C@](C)(c3cccc(Nc4ccc(C5CC5)nc4)c3Cl)CC2=O)CCO1` gave an IC50 of 8 µM (Sodium channel protein type 10 subunit alpha (SCN10A, Homo sapiens, UniProt Q9Y5Y9); ion current; inhibitor; patch clamp).
`CNC(=O)c1cc2c(Oc3ccc(NC(=O)C4(C(=O)Nc5ccc(F)cc5)CC4)cc3)ccnc2cc1OC` has an IC50 of 0.005 µM (Hepatocyte growth factor receptor (MET, Homo sapiens, UniProt P08581, Y1230H); enzyme activity; inhibitor; radiometric).
The IC50 of `CC(C)(C)OC(=O)N1CCC(C(=O)N[C@@H](Cc2ccc3ccccc3c2)C(=O)O)(c2ccccc2)CC1` is reported as 90.3 µM (gag-pol integrase; enzyme activity; inhibitor; TR-FRET).
With `CCn1ncc2c1-c1cnc(N)c(c1)O[C@H](C)c1cc(F)ccc1-c1nn(C)nc1C2` the IC50 was 0.489 µM (CSF1R; enzyme activity; inhibitor; radiometric).
For `COc1ccc(-c2n[nH]c(=S)o2)cc1`, the IC50 was 8.29 µM (P2RX7; calcium signal; antagonist).
`COC(=O)[C@H](Cc1c[nH]cn1)NC(=O)CN(CC(=O)O)Cc1ccncc1` gave an IC50 of 6.3 µM (IDE; enzyme activity; inhibitor; fluorescence).
The IC50 of `Cc1cc(Oc2ccc(NC(=O)c3sc(-c4ccccn4)nc3C)cc2F)c2nncn2n1` is reported as 0.9 µM (MET; enzyme activity; inhibitor; mobility shift).
`FC(F)(F)c1cccc(-c2nnc(S)o2)c1` gave an IC50 of 1.5 µM (P2RX7; calcium signal; antagonist).
`O=C(O)[C@H](Cc1ccccc1)NC(=O)C1(c2ccccc2)CCN(S(=O)(=O)c2ccccc2)CC1` has an IC50 of 189 µM (gag-pol integrase; enzyme activity; inhibitor; TR-FRET).
The IC50 of `CC/C=C\C/C=C\C/C=C\C/C=C\C/C=C\CCCC(=O)O` is reported as 88.5 µM (DNA polymerase beta (Rattus norvegicus, UniProt P06766); enzyme activity; inhibitor).
`CCOC(=O)c1cnc2[nH]ccc2c1N[C@@H]1CCCN(C(=O)CC#N)C1` has an IC50 of 0.0036 µM (JAK3; enzyme activity; inhibitor).
For `O=C(O)CN(CCCc1ccccc1)CC(=O)N[C@@H](Cc1c[nH]cn1)C(=O)NCc1ccccc1`, the IC50 was 0.4 µM (IDE; enzyme activity; inhibitor; fluorescence).
For `Cc1cc(Oc2ccc(NC(=O)c3cc(-c4cccs4)no3)cc2F)c2nncn2n1`, the IC50 was 0.54 µM (MET; enzyme activity; inhibitor; mobility shift).
The IC50 of `CC(C)n1nc(-c2ccc3c(c2)sc2ccccc23)c2c(N)ncnc21` is reported as greater than 3 µM (Calmodulin-domain protein kinase 1, putative (Cryptosporidium parvum, UniProt A3FQ16); enzyme activity; inhibitor).
`CC[C@H](C)[C@H](NC(C)=O)C(=O)N[C@@H](CCC(=O)O)C(=O)N[C@H](C(=O)N[C@H](C=O)CC(=O)O)[C@@H](C)O` has an IC50 of 0.0173 µM (Caspase-1 (CASP1, Homo sapiens, UniProt P29466); enzyme activity; inhibitor).
With `CN1CCN(c2ccc(Nc3ncc4cc(C#N)c(=O)n(C5CCCC5)c4n3)cc2)CC1` the IC50 was 1.84 µM (TGFBR1; enzyme activity; inhibitor).
`CC1(C)CC(=O)C=C(NC(=O)Nc2ccc(O)cc2)C1` has an IC50 of 3.3 µM (crk3; enzyme activity; inhibitor; radiometric).
The IC50 of `Cc1ccc(-n2nc(C(C)(C)C)cc2NC(=O)Nc2ccc(OCCN3CCOCC3)c3ccccc23)cc1` is reported as 1.1 µM (Potassium voltage-gated channel subfamily A member 5 (KCNA5, Homo sapiens, UniProt P22460); ion current; inhibitor).
`CC(C)OC(=O)[C@H](Cc1c[nH]cn1)NC(=O)CN(CC(=O)O)Cc1ccccc1` gave an IC50 of 0.3 µM (IDE; enzyme activity; inhibitor; fluorescence).
The IC50 of `CC(C)(C)n1nc(-c2ccc3nc(OC4CC4)ccc3c2)c(C(N)=O)c1N` is reported as greater than 10 µM (JAK3; cell-free assay).
The IC50 of `COC(=O)c1ccc(NC(=O)NC2=CC(=O)CC(C)(C)C2)cc1` is reported as 3.3 µM (crk3; enzyme activity; inhibitor; radiometric).
With `Cc1cc(Oc2ccc(NC(=O)c3cc(-c4cccs4)no3)cc2)c2nncn2n1` the IC50 was 0.88 µM (MET; enzyme activity; inhibitor; mobility shift).
With `CC(C)(C)OC(=O)[C@H](Cc1c[nH]cn1)NC(=O)CN(CC(=O)O)Cc1ccccc1` the IC50 was 0.8 µM (IDE; enzyme activity; inhibitor; fluorescence).
The IC50 of `CCCN(CCC)S(=O)(=O)c1ccc(-c2n[nH]c(=S)o2)cc1` is reported as 6.11 µM (P2RX7; calcium signal; antagonist).
`Cc1ccc(C(=O)Nc2ccc(Oc3cc4cnn(C)c4cc3-c3cn[nH]c3)c(F)c2)c(=O)n1-c1ccc(F)cc1` has an IC50 of 0.032 µM (CSF1R; enzyme activity; inhibitor; radiometric).
For `Cc1cc(Oc2ccc(NC(=O)c3sc(-c4ccncc4)nc3C)cc2F)c2nncn2n1`, the IC50 was 0.65 µM (MET; enzyme activity; inhibitor; mobility shift).
`O=C(Nc1ccn(Cc2ccc(O)cc2C(F)(F)F)n1)c1c(F)cccc1F` gave an IC50 of greater than 10 µM (P2RX7; ion current).
`Cc1ccc(/C=C2\C=C(CC(=O)O)c3cc(F)ccc32)cc1` gave an IC50 of roughly 26 µM (Ptgs2; enzyme activity; inhibitor).
With `CCCC[C@H](NC(=O)C1CN(C)C1)c1ncc(-c2cc3ccccc3nc2OC)[nH]1` the IC50 was 0.016 µM (Histone deacetylase 3 (HDAC3, Homo sapiens, UniProt O15379); enzyme activity; inhibitor).
The IC50 of `CC1(COc2ccc(CC3SC(=O)NC3=O)cc2)CCCCC1` (centres unmarked) is reported as 377 µM (Peroxisome proliferator-activated receptor alpha (PPARA, Homo sapiens, UniProt Q07869); ligand displacement; TR-FRET).
The IC50 of `CC(C)C[C@H](NC(=O)[C@H](Cc1ccccc1)NC(=O)[C@H](Cc1ccc(O)cc1)NC(=O)CNC(=O)[C@H](CCCNC(=N)N)NC(=O)[C@H](CO)NC(=O)[C@H](CCC(N)=O)NC(=O)[C@H](CO)NC(=O)[C@H](C)NC(=O)[C@H](Cc1ccccc1)NC(=O)[C@@H]1CCCN1C(=O)[C@H](CO)NC(=O)[C@H](CCC(N)=O)NC(=O)[C@H](Cc1ccccc1)NC(=O)[C@H](CCC(=O)O)NC(=O)[C@H](CCC(=O)O)NC(=O)[C@H](CC(=O)O)NC(=O)[C@@H](NC(=O)[C@H](CCCNC(=N)N)NC(=O)[C@@H](N)Cc1ccccc1)C(C)C)C(=O)N[C@@H](Cc1ccccc1)C(=O)N[C@@H](CCCNC(=N)N)C(=O)N1CCC[C@H]1C(=O)N[C@@H](CCCNC(=N)N)C(=O)N[C@@H](CC(N)=O)C(N)=O` is reported as 0.000219 µM (Neuromedin-U receptor 2 (NMUR2, Homo sapiens, UniProt Q9GZQ4); ligand displacement; radioligand).
With `NC(=O)NCCC[C@@H](NS(=O)(=O)c1ccc(OCc2cc(Br)cc(Br)c2)cc1)C(=O)NO` the IC50 was greater than 500 µM (Interstitial collagenase (MMP1, Homo sapiens, UniProt P03956); enzyme activity; inhibitor; fluorescence).
For `NC(=O)c1ccc[n+]([C@@H]2O[C@H](COP(=O)([O-])OP(=O)(O)OC[C@H]3O[C@@H](n4cnc5c(N)ncnc54)[C@H](O)[C@@H]3O)[C@@H](O)[C@H]2O)c1`, the IC50 was 5 µM (Protein mono-ADP-ribosyltransferase PARP3 (PARP3, Homo sapiens, UniProt Q9Y6F1); enzyme activity; inhibitor).
The IC50 of `Sc1nnc(-c2ccccn2)o1` is reported as 11.8 µM (P2RX7; calcium signal; antagonist).
For `NC(=O)[C@H](Cc1c[nH]cn1)NC(=O)CN(CC(=O)O)Cc1ccccc1`, the IC50 was 1.4 µM (IDE; enzyme activity; inhibitor; fluorescence).
`Cc1cnc(-c2ccc(-c3ccc(NC(=O)Nc4c(F)cc(F)cc4F)cc3F)c3c2C(=O)NC3)[nH]1` gave an IC50 of 0.0021 µM (Serine/threonine-protein kinase 4 (STK4, Homo sapiens, UniProt Q13043); enzyme activity; inhibitor).
For `COC(=O)[C@H](Cc1c[nH]cn1)NC(=O)CN(CC(=O)O)Cc1ccc(C(F)(F)F)cc1`, the IC50 was 2 µM (IDE; enzyme activity; inhibitor; fluorescence).
With `O=C(O)[C@H](Cc1ccccc1)NC(=O)C1(c2ccc(F)cc2)CCN(S(=O)(=O)c2ccccc2)CC1` the IC50 was 91.3 µM (gag-pol integrase; enzyme activity; inhibitor; TR-FRET).
The IC50 of `CCCc1ccc(S(=O)(=O)Oc2ccccc2NC(=O)c2ccc3ncccc3c2)cc1` is reported as 2.17 µM (P2RX7; calcium signal; antagonist).
With `CCCCCCCCCCC[C@@H](C[C@@H]1OC(=O)[C@H]1CCCCCC)OC(=O)[C@H](CC(C)C)NC=O` the IC50 was 0.168 µM (Lysosomal acid lipase/cholesteryl ester hydrolase (LIPA, Homo sapiens, UniProt P38571); enzyme activity; inhibitor).
`COc1ccc2c(Oc3ccc4c(C(=O)Nc5ccccc5N)cccc4c3)ccnc2c1` has an IC50 of greater than 0.5 µM (JAK3; enzyme activity; inhibitor).
With `CC(C)(C)OC(=O)N1CCC(C(=O)N[C@@H](Cc2ccccc2)C(=O)O)(c2ccc(-c3ccccc3)cc2)CC1` the IC50 was 64.4 µM (gag-pol integrase; enzyme activity; inhibitor; TR-FRET).
The IC50 of `COC(=O)[C@H](CCCNC(=N)N)NC(=O)CN(CC(=O)O)Cc1ccccc1` is reported as 36.3 µM (IDE; enzyme activity; inhibitor; fluorescence).
With `COc1cccc(F)c1Cn1cnc(-c2ccc(F)cc2)c1-c1ccncc1` the IC50 was 1.23 µM (TGFBR1; cell-free assay; TR-FRET).
For `CC(C(=O)O)c1cccc(C(=O)c2ccccc2)c1` (centres unmarked), the IC50 was 0.72 µM (Ptgs2; enzyme activity; inhibitor).
With `CC(C)(C)OC(=O)[C@H](Cc1c[nH]cn1)NC(=O)CN(CCCc1ccccc1)CC(=O)O` the IC50 was 0.4 µM (IDE; enzyme activity; inhibitor; fluorescence).
`O=C(O)C(CCC(c1ccccc1)(c1ccccc1)c1ccccc1)NCc1ccccc1` (racemic) gave an IC50 of greater than 49.2 µM (Kinesin-like protein KIF11 (KIF11, Homo sapiens, UniProt P52732); ATPase activity; inhibitor).
